From ChEMBL document CHEMBL3525967, “In vitro glucuronidation of the antibacterial triclocarban and its oxidative metabolites” (Drug Metab Dispos, 2012) come the findings set out here.

The nature of series [1]: Drug metabolism in B6C3F1 mouse liver microsomes assessed as N-glucuronide-triclocarban formation incubated for 5 mins prior to UDPGA addition measured after 5 to 30 mins by LC-UV analysis. The format is ADME. In short, it runs like this:
(§1)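 Microsomes or UGT Supersomes (5 µg protein) were held 15 min on ice with alamethicin in 100 mM potassium phosphate pH 7.4. TCC was added at 10 µM (2% DMSO) with 10 mM MgCl2 and 10 mM saccharolactone, pre-warmed 5 min at 37 °C, then started with UDPGA. Samples at 5, 10, 15 and 30 min were quenched in ACN. Product was read by LC-UV at 265 nm; rate came from regression over time, three incubations.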

A short description of series [2]: Drug metabolism in cynomolgus monkey liver microsomes assessed as N'-glucuronide-triclocarban formation incubated for 5 mins prior to UDPGA addition measured after 30 mins by LC-UV-ESI-MS/MS analysis. Conditions: 0.5 h. The series is classed as ADME, Macaca fascicularis. In short, it runs like this:
(§2)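 TCC was incubated at 10 µM (2% DMSO) in 100 mM phosphate pH 7.4 with alamethicin-treated microsomes or Supersomes, 10 mM MgCl2 and 10 mM saccharolactone. After 5 min pre-incubation at 37 °C, UDPGA was added to start the reaction. Protein was raised up to 2 mg/mL. Samples were quenched in ACN with 1 µM DCC internal standard, centrifuged, and N-glucuronides detected by LC-ESI-MS/MS in SRM mode.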
On the technique in general: Liver microsomes are a subcellular fraction often used to study metabolism.

Series [3] concerns the target T1, UDP-glucuronosyltransferase 2B7 (Homo sapiens, UniProt P16662).
T1 sequence (P16662 whole entry): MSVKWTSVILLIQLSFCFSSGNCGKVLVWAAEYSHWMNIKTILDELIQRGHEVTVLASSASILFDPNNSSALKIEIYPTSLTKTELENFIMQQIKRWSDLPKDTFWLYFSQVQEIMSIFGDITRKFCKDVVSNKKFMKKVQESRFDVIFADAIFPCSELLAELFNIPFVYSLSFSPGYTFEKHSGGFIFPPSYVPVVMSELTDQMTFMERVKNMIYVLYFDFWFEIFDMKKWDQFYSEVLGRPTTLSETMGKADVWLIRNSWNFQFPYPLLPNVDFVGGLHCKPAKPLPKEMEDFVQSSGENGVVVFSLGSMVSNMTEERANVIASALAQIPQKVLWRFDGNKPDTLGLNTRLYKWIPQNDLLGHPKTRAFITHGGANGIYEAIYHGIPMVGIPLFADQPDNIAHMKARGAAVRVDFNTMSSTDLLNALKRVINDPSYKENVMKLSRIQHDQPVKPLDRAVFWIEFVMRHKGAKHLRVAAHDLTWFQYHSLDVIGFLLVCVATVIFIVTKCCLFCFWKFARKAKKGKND
The series can be described thus: Drug metabolism assessed as human UGT2B7-mediated N-glucuronide-triclocarban formation expressed in baculovirus infected insect sf9 cells incubated for 5 mins prior to UDPGA addition measured after 5 to 30 mins by LC-UV analysis. The series is classed as ADME. In short, it runs like this: as §1

Series [4] is described as follows: Drug excretion in Swiss webster mouse urine assessed as N'-glucuronide-triclocarban formation at 5 mg/kg, po by LC-MS analysis. The series is classed as ADME, organism-based. Also on record: dose 5 mg/kg, route oral. Conditions: in vivo. In short, it runs like this: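 Mice were housed two per metabolic cage, with blank urine collected over the 24 h before dosing. TCC was given by oral gavage as a 1 mg/mL solution in 20/80 DMSO/PEG400 (v/v) at 5 mg/kg. Urine was collected at 0-24 h and 24-48 h and analysed by online LC-MS. Values are the mean of two independent experiments.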

Series [5] concerns the target T2, UDP-glucuronosyltransferase 1A9 (Homo sapiens, UniProt O60656).
T2 sequence (O60656 whole entry): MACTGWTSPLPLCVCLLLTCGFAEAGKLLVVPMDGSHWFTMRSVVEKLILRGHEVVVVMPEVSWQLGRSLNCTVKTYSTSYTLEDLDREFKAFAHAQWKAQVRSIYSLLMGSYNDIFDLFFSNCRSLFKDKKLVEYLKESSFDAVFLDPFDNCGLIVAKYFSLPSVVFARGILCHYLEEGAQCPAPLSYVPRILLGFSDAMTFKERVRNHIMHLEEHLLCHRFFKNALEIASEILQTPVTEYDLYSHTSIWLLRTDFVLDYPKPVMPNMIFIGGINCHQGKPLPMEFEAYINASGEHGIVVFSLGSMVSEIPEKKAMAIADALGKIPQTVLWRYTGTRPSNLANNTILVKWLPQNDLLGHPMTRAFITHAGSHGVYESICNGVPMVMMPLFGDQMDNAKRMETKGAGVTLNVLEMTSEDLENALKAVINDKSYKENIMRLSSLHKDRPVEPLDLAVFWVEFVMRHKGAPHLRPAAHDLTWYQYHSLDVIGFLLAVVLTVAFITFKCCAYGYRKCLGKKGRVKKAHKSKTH
Description: Drug metabolism assessed as human UGT1A9-mediated N-glucuronide-triclocarban formation expressed in baculovirus infected insect sf9 cells incubated for 5 mins prior to UDPGA addition measured after 30 mins by LC-ESI-MS analysis. Conditions: sf9, 0.5 h. The series is classed as ADME. In short, it runs like this: as §2

Series [6] in a line: Drug metabolism in B6C3F1 mouse liver microsomes assessed as N'-glucuronide-triclocarban formation incubated for 5 mins prior to UDPGA addition measured after 5 to 30 mins by LC-UV analysis. The format is ADME. In short, it runs like this:
as §1

In series [7] the target is T3, UDP-glucuronosyltransferase 2B17 (Homo sapiens, UniProt O75795).
T3 sequence (O75795 whole entry): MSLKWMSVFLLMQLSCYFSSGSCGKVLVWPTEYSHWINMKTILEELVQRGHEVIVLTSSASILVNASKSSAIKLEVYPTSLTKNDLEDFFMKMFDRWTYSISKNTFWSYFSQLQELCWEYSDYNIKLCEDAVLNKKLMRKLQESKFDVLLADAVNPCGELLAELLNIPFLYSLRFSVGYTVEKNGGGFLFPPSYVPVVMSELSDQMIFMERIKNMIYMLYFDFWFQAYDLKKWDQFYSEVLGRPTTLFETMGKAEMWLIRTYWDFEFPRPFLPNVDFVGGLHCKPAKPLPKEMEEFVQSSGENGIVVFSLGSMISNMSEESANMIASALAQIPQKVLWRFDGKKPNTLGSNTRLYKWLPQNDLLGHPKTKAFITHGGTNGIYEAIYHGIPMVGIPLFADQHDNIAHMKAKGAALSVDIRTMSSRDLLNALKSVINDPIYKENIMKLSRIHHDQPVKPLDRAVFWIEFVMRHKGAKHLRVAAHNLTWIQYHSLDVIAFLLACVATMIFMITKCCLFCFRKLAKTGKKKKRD
The series can be described thus: Drug metabolism assessed as human UGT2B17-mediated N'-glucuronide-triclocarban formation expressed in baculovirus infected insect sf9 cells incubated for 5 mins prior to UDPGA addition measured after 5 to 30 mins by LC-UV analysis. The series is classed as ADME. In short, it runs like this: as §1

For another series, the system named is Liver microsome. Description: Drug metabolism in human liver microsomes assessed as N-glucuronide-triclocarban formation incubated for 5 mins prior to UDPGA addition measured after 30 mins by LC-UV-ESI-MS/MS analysis. The series is classed as ADME. Conditions: 0.5 h. In short, it runs like this: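 Pooled human kidney or liver microsomes (liver: 25 mixed-gender donors), 5 µg protein, in 200 µL 100 mM potassium phosphate pH 7.4. Alamethicin pre-treated on ice 15 min. Final 10 µM TCC (2% DMSO), with 10 mM MgCl2 and 10 mM saccharolactone, preincubated 5 min at 37 °C. Started with UDPGA (20 mM stock). Sampled at 5, 10, 15 and 30 min into ACN containing 1 µM DCC internal standard.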

Structures are written as SMILES.

As to `O=C(Nc1ccc(Cl)cc1)Nc1ccc(Cl)c(Cl)c1` [TRICLOCARBAN], the Drug metabolism result in series [1] is “metabolite_not_detected”; in series [2] it was “metabolite_detected”; in series [3] it was “metabolite_not_detected”; in series [5] it was “metabolite_detected”; in series [6], “metabolite_not_detected”; in series [7], “metabolite_not_detected”. In addition, in the series on Liver microsome, the Drug metabolism result was “metabolite_detected”. Further, the Drug excretion entry in series [4] is reported as “metabolite_detected”.
